Measurements: PMC11618768 (Scientific Reports, 2024)
≈ marks a conversion by molar mass, not a printed value. Where “and” joins values, the source holds several entries; their conditions need not be identical. Equal values may be shown once.

Key:
[1] = test system: B. subtilis; details: cited from earlier work
[2] = test system: rabbit red blood cells (RBCs); test: In vitro hemolysis assay; assay type: cell-based; details: 1 h, rabbit erythrocytes
Method in brief: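 Rabbit erythrocytes were exposed 1 h to test compound at 1/2×, 1× and 2× MIC. After centrifugation, supernatants were read spectrophotometrically at 570 nm and photographed. PBS served as negative control, and a positive control was included. n = 3.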

[3] = test system: MRSA-244410; test: MIC and MBC, broth dilution; assay type: cell-based, Methicillin-resistant Staphylococcus aureus; details: MRSA-244,410, clinical isolate
Method in brief: (§1)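 Strains were grown from LB agar colonies in LB (180 rpm, 37 °C, 12 h), then diluted 1:100 and grown 3 h to log phase. The inoculum was adjusted to 1 × 10^6 CFU/mL for 96-well broth dilution, 37 °C, 18 h. MIC was the lowest concentration without visible growth. For MBC, 100.0 µL per well was plated on MHA (37 °C, 16–20 h); MBC was the lowest concentration without colonies.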

[4] = test system: MRSA-244661; test: MIC and MBC, broth dilution; assay type: cell-based, Methicillin-resistant Staphylococcus aureus; details: MRSA-244,661, clinical isolate
Method in brief: as §1

[5] = test system: MRSA-244425; test: MIC and MBC, broth dilution; assay type: cell-based, Methicillin-resistant Staphylococcus aureus; details: MRSA-244,425, clinical isolate
Method in brief: as §1

[6] = test system: S. aureus; details: cited from earlier work
[7] = test system: MRSA-244757; test: MIC and MBC, broth dilution; assay type: cell-based, Methicillin-resistant Staphylococcus aureus; details: MRSA-244,757, clinical isolate
Method in brief: as §1

[8] = test system: MRSA-244358; test: MIC and MBC, broth dilution; assay type: cell-based, Methicillin-resistant Staphylococcus aureus; details: MRSA-244,358, clinical isolate
Method in brief: as §1

[9] = test system: LO2 cells; test: Cell viability assay using MTT; assay type: cell-based
Method in brief: (§2)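 Cells were kept in RPMI 1640 with 10% FBS and 1% penicillin-streptomycin at 37 °C, 5% CO2. They were seeded at 1 × 10^5 cells/well and grown 24 h to about 80% confluence. After medium removal, test compound was added at final 0.78125–100.0 µg/mL (twofold series), with a 0.5% DMSO control. Exposure was 24 h or 48 h, then MTT for 4 h, A490. Three repeats; IC50 derived.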

[10] = test system: MRSA (ATCC 433000); test: Time-kill assay; assay type: cell-based, Methicillin-resistant Staphylococcus aureus; details: 24 h
Method in brief: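 MRSA grown to log phase in LB (37 °C, 180 rpm) and adjusted to 1 × 10^6 CFU/mL. Incubated in 24-well plates with test compound at 0, 1/2×MIC or MIC for 24 h at 37 °C. Sampled every 2 h, with absorbance read at 570 nm.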

[11] = test system: MRSA-244268; test: MIC and MBC, broth dilution; assay type: cell-based, Methicillin-resistant Staphylococcus aureus; details: MRSA-244,268, clinical isolate
Method in brief: as §1

[12] = test system: MRSA-244135; test: MIC and MBC, broth dilution; assay type: cell-based, Methicillin-resistant Staphylococcus aureus; details: MRSA-244,135, clinical isolate
Method in brief: as §1

[13] = test system: MRSA strain (ATCC 43300); test: MIC and MBC, broth dilution; assay type: cell-based, Methicillin-resistant Staphylococcus aureus
Method in brief: as §1

[14] = test system: P. notatum; details: cited from earlier work
[15] = test system: HK-2 cells; test: Cell viability assay using MTT; assay type: cell-based
Method in brief: as §2

[16] = test system: MRSA-244548; test: MIC and MBC, broth dilution; assay type: cell-based, Methicillin-resistant Staphylococcus aureus; details: MRSA-244,548, clinical isolate
Method in brief: as §1

[17] = test system: MRSA (ATCC 433000); test: Scanning electron microscopy; assay type: cell-based, Methicillin-resistant Staphylococcus aureus; details: 2×MIC, 12 h
Method in brief: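 Log-phase MRSA exposed to test compound at 2×MIC for 12 h at 37 °C, with untreated cells as blank control. Cells were washed three times in PBS […]. They were fixed in 2.5% glutaraldehyde plus 2% paraformaldehyde for 12 h, air-dried and imaged by scanning electron microscopy.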

[18] = test system: HaCat cells; test: Cell viability assay using MTT; assay type: cell-based
Method in brief: as §2

[19] = test system: MRSA-244288; test: MIC and MBC, broth dilution; assay type: cell-based, Methicillin-resistant Staphylococcus aureus; details: MRSA-244,288, clinical isolate
Method in brief: as §1

[20] = test system: MRSA (ATCC 433000); test: SYTOX green and PI assay; assay type: cell-based, Methicillin-resistant Staphylococcus aureus; details: 1/2×, 2×MIC, 12 h
Method in brief: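 Log-phase MRSA grown in LB at 37 °C, 180 rpm, adjusted to 1 × 10^6 CFU/mL. Exposed to test compound at 1/2×, 1× and 2×MIC for 12 h at 37 °C, then stained with SYTO 9 and PI for 30 min in the dark. Washed twice in PBS (pH 7.5, 0.1 M), then imaged by fluorescence microscopy: green marks viable cells, red marks dead cells.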

[21] = test system: MRSA; test: Mouse skin infection model; assay type: in vivo; details: day 13; 2.0 µg/mL once daily, mice
Method in brief: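 SPF male and female mice (18.0–22.0 g) had dorsal fur shaved and both sides of the back scalded with a scaldometer. 20.0 µL log-phase MRSA (1.5-3 × 10^6 CFU/mL in sterile saline) went onto each wound, which was then covered with sterile gauze. Test compound or vancomycin (2.0 µg/mL, 20.0 µL) was applied topically once daily, and model mice got solvent. Wounds were photographed daily for 13 days, and H&E sections were taken on day 13 (n = 6).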

[22] = test system: human KB carcinoma cells; details: cited from earlier work
[23] = test system: MRSA-244862; test: MIC and MBC, broth dilution; assay type: cell-based, Methicillin-resistant Staphylococcus aureus; details: MRSA-244,862, clinical isolate
Method in brief: as §1

[24] = test system: MRSA; details: cited from earlier work
[25] = test system: MRSA; details: cited from earlier work; remark: listed apart in the source

Molecule: COC1=CC(=O)c2c(O)c3c(c(O)c2C1=O)O[C@]1(Oc2c(cc4cc(C)oc(=O)c4c2O)[C@@H](O)[C@@H]1O)[C@@H]3O [Griseorhodin C]
- Inhibitory activity [1]: inhibitory activity
- Hemolysis rate ([2]; 1/2 MIC): 0.70%
- Hemolysis rate ([2]; 2×MIC): 2.13%
- Hemolysis rate ([2]; MIC): 1.77%
- MIC [3]: 1 µg/mL (≈ 1.9 µM)
- MIC [4]: 1 µg/mL (≈ 1.9 µM)
- MIC [5]: 1 µg/mL (≈ 1.9 µM)
- Inhibitory activity [6]: inhibitory activity
- MIC [7]: 1 µg/mL (≈ 1.9 µM)
- MIC [8]: 1 µg/mL (≈ 1.9 µM)
- Cell morphology under the microscope ([9]; 50 ~ 100 µg/mL): the cell morphology remained normal and the arrangement was regular, and no fragmentation or cell death was observed
- IC50 (cell viability) ([9]; MTT, 48 h): 156.2 µg/mL (≈ 297 µM)
- Inhibition of MRSA growth in time-kill curve ([10]; 1/2×MIC, vs control group): some inhibition of MRSA growth compared to the control group
- Bacteriostatic activity in time-kill curve compared with vancomycin ([10]; MIC): stronger bacteriostatic activity against MRSA than the clinically positive control drug, vancomycin
- MIC [11]: 2 µg/mL (≈ 3.8 µM)
- MIC [12]: 2 µg/mL (≈ 3.8 µM)
- MIC ([13]; MRSA ATCC 43,300): 1.0 µg/mL and 1 µg/mL
- Inhibitory activity [14]: inhibitory activity
- Cell morphology under the microscope ([15]; 50 ~ 100 µg/mL): the cell morphology remained normal and the arrangement was regular, and no fragmentation or cell death was observed
- IC50 (cell viability) ([15]; MTT, 48 h): 86.32 µg/mL (≈ 164 µM)
- MIC [16]: 0.5 µg/mL (≈ 0.95 µM)
- Morphological changes of MRSA by SEM [17]: the cell walls appeared wrinkled, the surfaces showed signs of damage, and cellular integrity was compromised
- Cell morphology under the microscope ([18]; 50 ~ 100 µg/mL): the cell morphology remained normal and the arrangement was regular, and no fragmentation or cell death was observed
- IC50 (cell viability) ([18]; MTT, 48 h): 59.27 µg/mL (≈ 113 µM)
- MIC [19]: 1 µg/mL (≈ 1.9 µM)
- LIVE/DEAD fluorescence (red dead, green viable cells) [20]: exhibits bactericidal effects against MRSA
- HE staining of skin wound [21]: fewer inflammatory cells, lower thickness, and better structural integrity of hair follicles and other structures compared to the Vancomycin-treated group
- Inhibitory activity [22]: inhibitory activity
- MIC [23]: 1 µg/mL (≈ 1.9 µM)

Molecule: CN[C@H](CC(C)C)C(=O)N[C@H]1C(=O)N[C@@H](CC(N)=O)C(=O)N[C@H]2C(=O)N[C@H]3C(=O)N[C@H](C(=O)N[C@H](C(=O)O)c4cc(O)cc(O)c4-c4cc3ccc4O)[C@H](O)c3ccc(c(Cl)c3)Oc3cc2cc(c3O[C@@H]2O[C@H](CO)[C@@H](O)[C@H](O)[C@H]2O[C@H]2C[C@](C)(N)[C@H](O)[C@H](C)O2)Oc2ccc(cc2Cl)[C@H]1O [vancomycin, reference compound]
- MIC ([13]; Staphylococcus aureus, ATCC43|ATCC43300|MRSA): 1 µg/mL (≈ 0.69 µM)

Molecule: 7,8-dideoxygriseorhodin C
- Decrease in MIC on simultaneous treatment with oxacillin [24]: approximately tenfold decrease in MIC
- Combination index ([24]; with oxacillin): < 0.5

Molecule: 8-Methoxygriseorhodin C
- MIC against MRSA [25]: 0.78 µg/mL
